# Published values pooled from the literature.
# Each line is one published result; the experiments were not run side by side.
# Target: Mitogen-activated protein kinase kinase kinase 7 (MAP3K7, Homo sapiens, UniProt O43318)
# One construct used (O43318 1-606): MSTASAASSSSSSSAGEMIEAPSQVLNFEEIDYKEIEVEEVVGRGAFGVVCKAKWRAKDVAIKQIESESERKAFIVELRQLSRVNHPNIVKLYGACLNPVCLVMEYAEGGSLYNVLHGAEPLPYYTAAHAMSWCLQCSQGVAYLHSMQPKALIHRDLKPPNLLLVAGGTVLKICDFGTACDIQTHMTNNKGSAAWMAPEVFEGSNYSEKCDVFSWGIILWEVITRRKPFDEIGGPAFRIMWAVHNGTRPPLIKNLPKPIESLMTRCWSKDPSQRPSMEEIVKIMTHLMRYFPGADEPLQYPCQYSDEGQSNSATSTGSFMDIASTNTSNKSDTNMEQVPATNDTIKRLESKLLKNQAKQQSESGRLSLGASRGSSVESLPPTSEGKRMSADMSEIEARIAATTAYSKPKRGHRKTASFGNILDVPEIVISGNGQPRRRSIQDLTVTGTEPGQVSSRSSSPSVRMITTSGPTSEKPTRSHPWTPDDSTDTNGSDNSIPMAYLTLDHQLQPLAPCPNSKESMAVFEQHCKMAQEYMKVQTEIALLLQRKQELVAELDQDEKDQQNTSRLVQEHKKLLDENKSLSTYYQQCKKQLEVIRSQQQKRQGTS
Structure (SMILES),read-out,method,tested at,remaining binding [%]
NS(=O)(=O)c1cc(NC(=O)Cc2ccccc2)ccc1Oc1cccc(Cl)c1,cell-free assay,competition with immobilised ligand,1 µM,75
CC1CCCN1c1nccc(-c2cnn3ncccc23)n1 (stereo not shown),binding,,1 µM,100
C[C@@H](c1ccc(-n2cnc3c(N)ncnc32)cc1)N1CCc2nn(C)c(Cc3ccccc3)c2C1=O,binding,competition with immobilised ligand,0.1 µM,32
O=C(c1ccc(Nc2ncc(Cl)c(-c3cc4ccccc4s3)n2)cc1)N1CCC(N2CCCC2)CC1,binding,competition with immobilised ligand,1 µM,3.6
Cc1cc(NC(=O)c2cccc(S(F)(F)(F)(F)F)c2)cc(-n2ccn3nc(-c4cccnc4)cc23)c1,cell-free assay,competition with immobilised ligand,1 µM,100
Nc1ncc2c(n1)-c1c([nH]c3ccc(C#CC4CC4)cc13)CCCC2,binding,competition with immobilised ligand,1 µM,89
COc1cnc(Nc2cccc(S(N)(=O)=O)c2)nc1N1CCN(c2ccccc2)C(=O)C1,binding,competition with immobilised ligand,1 µM,74
c1cncc(-c2cccc(Nc3nccc(NC4CCCCC4)n3)c2)c1,binding,competition with immobilised ligand,10 µM,19
CC(C)(O)c1cncc(-c2nc3ccc(F)cc3n2C2CC2)c1,cell-free assay,competition with immobilised ligand,1 µM,100
C[C@@H]1CCN(c2nccc(-c3cnn4ncccc34)n2)C1,binding,,1 µM,81
NS(=O)(=O)c1cc(NC(=O)C2(c3ccccc3Cl)CC2)ccc1Oc1cccc(Cl)c1,cell-free assay,competition with immobilised ligand,1 µM,98
Cc1cnn2ncc(-c3ccnc(N(C)C)n3)c2c1,binding,,1 µM,77
Cn1nc(C(=O)NCc2ccc(C(=O)O)cc2)cc1-c1ccc2[nH]ccc2c1,cell-free assay,competition with immobilised ligand,0.1 µM,95
N[C@H]1CCN(c2nccc(-c3cnn4ncccc34)n2)C1,binding,,1 µM,100
C[C@@H](c1cccc(C#N)c1)n1cc(Cl)cc(C(N)=O)c1=N,cell-free assay,competition with immobilised ligand,1 µM,100
F[C@@H]1CCN(c2nccc(-c3cnn4ncccc34)n2)C1,binding,,1 µM,100
O=C(NCCCN1CCOCC1)c1ccc(Nc2ncc(Cl)c(-c3ccc(Cl)s3)n2)cc1,binding,competition with immobilised ligand,1 µM,4.5
O=C(NCC1CCOCC1)c1n[nH]cc1NC(=O)c1c(F)cccc1F,binding,competition with immobilised ligand,1 µM,73
CN(C)c1ncc(F)c(-c2cnn3ncccc23)n1,binding,,1 µM,98
FC(F)(F)Oc1cccc(-c2cnc3ccc(-c4ccncc4)nn23)c1,binding,competition with immobilised ligand,5 µM,34
c1cnn2ncc(-c3ccnc(N4CCC45COC5)n3)c2c1,binding,,1 µM,51
O=C(NCCCN1CCOCC1)c1ccc(Nc2nccc(-c3cc4ccccc4s3)n2)cc1,binding,competition with immobilised ligand,1 µM,31
